The values that follow come from ChEMBL document CHEMBL1944635, “Synthesis and evaluation of debromohymenialdisine-derived Chk2 inhibitors” (Bioorg Med Chem, 2012).

Test [1] deals with T1, Serine/threonine-protein kinase Chk1 (Homo sapiens, UniProt O14757).
T1 sequence (O14757 whole entry): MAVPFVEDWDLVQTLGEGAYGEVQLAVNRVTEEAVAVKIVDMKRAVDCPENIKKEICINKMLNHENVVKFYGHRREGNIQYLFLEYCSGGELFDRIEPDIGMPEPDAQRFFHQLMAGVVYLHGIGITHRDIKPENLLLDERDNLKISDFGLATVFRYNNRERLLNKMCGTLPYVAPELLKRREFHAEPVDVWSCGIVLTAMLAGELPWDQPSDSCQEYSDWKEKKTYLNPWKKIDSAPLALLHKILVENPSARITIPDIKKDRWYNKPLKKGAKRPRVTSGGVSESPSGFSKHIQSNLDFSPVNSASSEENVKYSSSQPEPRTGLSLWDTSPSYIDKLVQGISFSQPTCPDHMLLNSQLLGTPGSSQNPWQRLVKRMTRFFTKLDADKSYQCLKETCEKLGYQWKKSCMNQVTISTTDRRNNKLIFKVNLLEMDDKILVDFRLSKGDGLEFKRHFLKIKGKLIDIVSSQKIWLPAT
As to the kind of experiment: Inhibition of human CHK1 using STK1 as substrate after 10 mins by HTRF assay. In outline: (§1)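 Human Chk1 or Chk2 was incubated with test agent over a concentration range (final DMSO 0.2%) and STK1 substrate (50 nM for Chk1, 1 µM for Chk2) in 50 mM HEPES pH 7.0 with 5 mM MgCl2 and 1 mM DTT. The reaction was started with 100 µM ATP and ran 10 min at 30 °C. It was stopped with EDTA containing Sa-XL665 and Eu(K) antibody, then held 1 h at room temperature. TR-FRET 665/620 ratio was read, minus the negative control. IC50s are means of at least three independent experiments, each in duplicate.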
On the technique in general: TR-FRET usually uses a lanthanide donor and a delayed reading to cut background.

The target in test [2] is Serine/threonine-protein kinase Chk2 (Homo sapiens, UniProt O96017). Briefly: Inhibition of human Chk2 using STK1 as substrate after 10 mins by HTRF assay. In outline:
as §1

The species named for a further test is Homo sapiens. As to the kind of experiment: Selectivity ratio of IC50 for human CHK1 to IC50 for human CHK2.

Sequence of Serine/threonine-protein kinase Chk2 (O96017 whole entry): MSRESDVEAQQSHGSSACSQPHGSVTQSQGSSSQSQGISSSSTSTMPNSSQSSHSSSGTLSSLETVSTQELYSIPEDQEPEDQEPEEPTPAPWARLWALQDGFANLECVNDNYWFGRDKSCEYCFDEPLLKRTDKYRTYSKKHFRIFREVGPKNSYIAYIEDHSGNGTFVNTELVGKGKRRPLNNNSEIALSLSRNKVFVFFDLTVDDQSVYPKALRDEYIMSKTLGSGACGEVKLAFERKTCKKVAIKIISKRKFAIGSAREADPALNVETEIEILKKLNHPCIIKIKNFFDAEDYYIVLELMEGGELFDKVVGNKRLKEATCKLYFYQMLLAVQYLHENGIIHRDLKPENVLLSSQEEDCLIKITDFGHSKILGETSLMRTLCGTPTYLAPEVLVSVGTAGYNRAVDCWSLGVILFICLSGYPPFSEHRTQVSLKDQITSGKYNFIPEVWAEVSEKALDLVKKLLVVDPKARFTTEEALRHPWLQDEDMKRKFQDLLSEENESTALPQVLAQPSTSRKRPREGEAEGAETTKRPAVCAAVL

The IC50 is the midpoint of a concentration-inhibition curve. Read a low IC50 as inhibition by little substance. Regarding `NC1=NC(=O)/C(=C2\CCNC(=O)c3[nH]c(-c4ccccc4)cc32)N1`, the results for the IC50 in test [1] and in test [2] were 1.31 µM and 0.02 µM, respectively. Further, the Ratio IC50 in the test filed under Homo sapiens was 66.

Turning to `CCOC(=O)CCNC1=NC(=O)/C(=C2\CCNC(=O)c3[nH]c(-c4ccccc4)cc32)N1`, the IC50 in test [1] is > 10 µM; in test [2], 0.277 µM. In the test filed under Homo sapiens, the Ratio IC50 was > 36.

On to `COc1ccc(CNC2=NC(=O)/C(=C3\CCNC(=O)c4[nH]c(-c5ccccc5)cc43)N2)cc1`, for which the IC50 in test [1] was > 10 µM; in test [2], 0.588 µM. The Ratio IC50 in the test listed under Homo sapiens is > 17.

On to `COc1ccc(-c2cc3c([nH]2)C(=O)NCC/C3=C2/NC(N)=NC2=O)cc1`, for which the IC50 turned out to be 0.867 µM in test [1] and 0.014 µM in test [2]. Also, in the test filed under Homo sapiens, the Ratio IC50 turned out to be 62.

For `COc1ccc(-c2cc3c([nH]2)C(=O)NCC/C3=C2/NC(N)=NC2=O)cc1OC`, the values for the IC50 in test [1] and in test [2] were 1.55 µM and 0.014 µM, respectively. For the same compound, the Ratio IC50 in the test filed under Homo sapiens amounted to 111.

On to `NC1=N/C(=C2/CCNC(=O)c3[nH]ccc32)C(=O)N1`, for which the Ratio IC50 in the test filed under Homo sapiens amounted to 4.

As to `CNC1=NC(=O)/C(=C2\CCNC(=O)c3[nH]c(-c4ccccc4)cc32)N1`, the IC50 in test [1] came to 6.56 µM; in test [2] it was 0.171 µM. The Ratio IC50 in the test listed under Homo sapiens turned out to be 38.

Regarding `Nc1nc(C2=C3C(=Nc4ccccc43)C(=O)NCC2)c(O)[nH]1`, half-maximal inhibition in test [1] (IC50) required 0.234 µM. In addition, the Ratio IC50 in the test filed under Homo sapiens turned out to be 29.

For `CCCNC1=NC(=O)/C(=C2\CCNC(=O)c3[nH]c(-c4ccccc4)cc32)N1`, the IC50 is > 10 µM in test [1] and 0.156 µM in test [2]. Further, the Ratio IC50 in the test listed under Homo sapiens was > 64.

For `O=C1N=C(NC2CCCCC2)N/C1=C1/CCNC(=O)c2[nH]c(-c3ccccc3)cc21`, the results for the IC50 in test [1] and in test [2] were > 10 µM and 1.53 µM, respectively. The Ratio IC50 in the test listed under Homo sapiens was > 7.

As to `O=C1N=C(NCc2ccccc2)N/C1=C1/CCNC(=O)c2[nH]c(-c3ccccc3)cc21`, the half-inhibitory concentration (IC50) in test [1] came to 0.905 µM; in test [2], 0.028 µM. Also, in the test filed under Homo sapiens, the Ratio IC50 was 32.
